High-throughput results from PubChem BioAssay.
RBBP9 inh – human RBBP9 inhibitors, primary screen, biochemical, fluorescence polarization, FP-Rh probe, HTS. inhibition, % at 7.94 µM. actives 0.2% (n = 220,000). Serine hydrolase RBBP9 (Homo sapiens), O75884. recombinant RBBP9;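 active = inhibition above the campaign mean of all tested compounds plus 3 SD, cut at about 14% in these data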;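 note: plate controls were DMSO wells with RBBP9 for no effect and wells lacking RBBP9 protein for full effect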
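Measured by: FP readout at 525/598 nm; material: recombinant human RBBP9; also added: Serine-hydrolase probe FP-Rh, 375 nM pre-mixing; medium: Tris buffer pH 8.0, NaCl, Pluronic; replication: one well per compound; doses: one concentration, 7.94 µM nominal, 0.794% DMSO; timing: preincubation 30 min plus labeling 45 min at 25 °C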
NCF1 inh – p47phox/p22phox peptide binding inhibitors, primary screen, biochemical, uHTS, NADPH oxidase regulatory subunit; Neutrophil cytosol factor 1 (Homo sapiens), P14598; fluorescence polarization, 2 h; inhibition, % at 24.7 µM; actives 0.53% (n = 220,000);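 active = inhibition above about 30%, limit read from the data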;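 note: 0% = p47phox with labelled peptide and 100% = labelled peptide alone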
KCC2 mod – KCC2 cotransporter modulators, thallium flux, primary screen, cell-based, HEK293 KCC2, FluoZin-2 fluorescence, MLSMR | Solute carrier family 12 member 5 (Homo sapiens), Q9H2X9 | KCC2 cells, thallium flux FluoZin-2 fluorescence | B-score of Tl+ flux slope (higher = more flux/activation; lower = inhibition) at 10 µM | actives 2.2% (n = 190,000) | AID 1456, 2008;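 active = thallium flux slope and its plate-corrected score both differing from the plate sample mean at a set confidence after two filtering rounds, in either direction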;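 note: slope of fluorescence scaled to starting intensity during 10 to 20 s after thallium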
ROMK primary – ROMK potassium channel modulators, primary screen, cell-based, thallium flux, MLSMR library; Tet-inducible ROMK, thallium flux fluorescence; actives lie on both sides; AID 1918, 2009; ATP-sensitive inward rectifier potassium channel 1 (Homo sapiens), P48048; actives 2% (n = 130,000); B-score at 10 µM;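 active = signal ratio slope over the read window, or its plate-corrected B-score, at least 3 SD from the plate mean, either direction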;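 note: B-score of the F/F0 ratio slope over 7 to 12 s after thallium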
Target sequence (P48048 whole entry, looked up): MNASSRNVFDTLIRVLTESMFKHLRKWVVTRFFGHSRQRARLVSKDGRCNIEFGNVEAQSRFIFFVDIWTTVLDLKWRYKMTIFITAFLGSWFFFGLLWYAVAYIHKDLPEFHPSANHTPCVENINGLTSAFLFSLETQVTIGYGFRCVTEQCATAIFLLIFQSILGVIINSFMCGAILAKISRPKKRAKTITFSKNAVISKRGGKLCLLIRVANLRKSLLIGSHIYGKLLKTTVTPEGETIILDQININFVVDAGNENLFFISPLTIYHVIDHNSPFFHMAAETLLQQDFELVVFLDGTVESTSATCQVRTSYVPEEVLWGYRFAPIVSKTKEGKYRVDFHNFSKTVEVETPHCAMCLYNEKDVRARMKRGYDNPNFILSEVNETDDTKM
14-3-3 Bad inh – inhibitors of 14-3-3 zeta/Bad binding, primary screen, biochemical, TR-FRET, bovine 14-3-3 zeta | 14-3-3 protein zeta/delta (Bos taurus), P63103 | TR-FRET 14-3-3zeta/Dy647-pBad peptide displacement, 1 h | inhibition, % at 21.7 µM | actives 0.71% (n = 220,000) | AID 781, 2007;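 active = inhibition above about 70%, limit read from the data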;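 note: 0% = full 14-3-3 plus peptide FRET controls and 100% = background without 14-3-3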
Target sequence (P63103 whole entry, looked up): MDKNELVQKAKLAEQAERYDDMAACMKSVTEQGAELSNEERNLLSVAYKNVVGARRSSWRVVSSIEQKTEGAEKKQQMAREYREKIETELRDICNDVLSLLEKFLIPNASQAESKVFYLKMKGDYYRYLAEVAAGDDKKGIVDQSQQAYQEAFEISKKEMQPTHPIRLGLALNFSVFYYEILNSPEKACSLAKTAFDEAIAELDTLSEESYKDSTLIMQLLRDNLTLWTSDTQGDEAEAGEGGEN
WT yeast gro inh – growth inhibition of WT strain, primary screen, mitochondrial fusion inhibitor project, WT and mutant strains, chemical genetic. mitochondrial fusion phenotypic screen. actives 2.1% (n = 190,000). AID 1362, 2008. inhibition, % at 10 µM; in the data active = inhibition above about 58%; tested in S. cerevisiae
An asterisk follows results filed as active; x = not tested or not shown; + = active, no number; [ ] = another dose, or the depositor's remark. An excerpt weighted towards active compounds, which were near 5.8% of everything screened.

SMILES	RBBP9 inh	NCF1 inh	KCC2 mod	ROMK primary	14-3-3 Bad inh	WT yeast gro inh
N#CC1=C(N)SC(N)=C(C#N)C1c1cccc(Oc2ccccc2)c1	-19.4	-67.3	-1.18	-1.88	8.2	2.8
Cn1c(CN2CCN(c3ccc(Cl)cc3)CC2)nc2ccccc21	-5.5	-3.9	-1.61	x	-11.8	17.0
COC(=O)NCC(C)OC(=O)Nc1cccc(Cl)c1 (stereo unspecified)	-6.6	-2.6	0.524	x	-4.3	1.0
CC(=O)Nc1ccc(NC(=O)C(C)OC(=O)C2CCN(S(=O)(=O)c3cccs3)CC2)cc1 (stereo unspecified)	-10.5	3.2	0.279	x	-13.7	x
COCCN(C(=O)CC1C(=O)NCCN1Cc1ccc(-c2ccccc2)cc1)C(C)C (stereo unspecified)	4.8	-3.4	-0.0925	1.16	-4.8	6.9
COc1ccc(C(=O)/C=C/c2ccc(O)cc2)c(O)c1CC=C(C)C	-11.1	-32.7	-0.406	1.4	4.9	87.2*
O=C(c1ccc(C#Cc2ccccc2)o1)N1CCN(c2ccccn2)CC1	-5.6	-1.6	x	0.0566	-10.3	68.7*
Cc1[nH][nH]c(=O)c1C(c1c(C)[nH][nH]c1=O)c1cn(Cc2ccc(F)cc2)c2ccccc12	-4.3	-6.4	-0.0948	-4.76*	-24.6	14.0
CCc1ccc2c(c1)cc(C)c1nnc(SCC(=O)Nc3cc(OC)c(OC)cc3C(=O)O)n12	-0.9	2.9	x	0.0572	1.6	6.6
N=c1c2c(n(Cc3ccc(Cl)c(Cl)c3)c3c1CCC3)CCCC2	-3.0	-3.5	x	x	-3.5	71.8*
COc1ccc(NC(=O)c2ccccc2NS(=O)(=O)c2ccc(C)cc2)c([N+](=O)[O-])c1	0.9	-11.1	-2.46	-0.00798	-2.1	3.0
Cc1ccc(S(=O)(=O)c2nc(Nc3ccccc3)sc2Cl)cc1	-5.6	-18.1	-0.838	x	-7.4	78.8*
Cc1ccc(C(=O)N2CCN(Cc3ccc4c(c3)OCO4)CC2)o1	-1.7	9.1	0.265	x	-6.6	1.3
CN(c1ccccc1)C1CCCCC1NS(=O)(=O)c1ccc(Cl)cc1 (stereo unspecified)	10.0	-23.9	1.04	-0.0648	-2.1	65.3*
CC1(C)CC(=O)C2=C(C1)N(c1ccc(F)cc1)C(=O)C2(O)C(F)(F)F (stereo unspecified)	-1.6	-5.3	x	x	-5.3	83.9*
CC(C)=NOc1nc(N(C)C)nc(N2CCOCC2)n1	-4.8	0.6	0.0439	0.59	3.1	x
CCOCCCNC(=O)c1cc(C)nn1-c1ccccc1	-6.2	-6.2	0.769	x	1.7	0.5
O=C(NC1=NCCS1)c1cc(-c2cccs2)nc2ccccc12	-0.2	-32.0	-0.589	x	-0.8	x
NS(=O)(=O)c1cccc(NS(=O)(=O)c2ccc(/C=C/C(=O)O)cc2)c1	-13.3	-14.7	-0.0216	x	4.8	x
CCOC(=O)c1cc(-c2cccc([N+](=O)[O-])c2)n[nH]1	-3.4	-3.6	0.958	-0.468	80.6*	-6.4
Clc1ccc2ncc(-c3nnnn3-c3ccccc3)c(-c3ccccc3)c2c1	-2.5	2.4	-0.0817	0.68	-6.6	69.8*
CCOC(=O)N1CCC(=NNC(=O)Cn2ccc(C(F)(F)F)n2)CC1	-2.9	-8.2	-0.0162	0.362	-11.8	1.7
CCCc1nn2c(=O)c(C(c3ccc(C)cc3)c3c(O)nc4sc(CCC)nn4c3=O)c(O)nc2s1	-3.9	148.6*	x	x	-0.3	-8.7
Cc1ccc([N+](=O)[O-])cc1NC(=S)NC(=O)c1ccco1	-4.0	-78.3	14.6*	x	5.4	-6.1
N#Cc1sc2nc(C3CC3)cc(-c3ccc(Cl)cc3)c2c1N	1.5	-0.8	-0.741	0.361	-8.0	72.0*
SMILES	RBBP9 inh	NCF1 inh	KCC2 mod	ROMK primary	14-3-3 Bad inh	WT yeast gro inh
CN(Cc1c(O)ccc2c1oc(=O)c1ccccc12)C1CCCCC1	-4.5	4.2	0.578	-0.953	87.4*	9.5
CCOC(=O)c1cnn(-c2cc(C)cc(C)c2)c1N	-6.2	-2.3	-0.518	-0.662	-4.7	-0.3
CC(C)S(=O)(=O)c1nsc2nc(=O)c(/C=C3\C=Nc4ccccc43)c(N)n12	-7.6	-12.0	-0.346	1.65	3.9	3.0
COc1ccccc1/C=N/NC(=S)NCc1ccco1	5.6	-16.2	4.3	-0.188	-0.8	x
COC(=O)c1ccc(N)cc1O	0.9	-5.5	x	x	0.8	5.6
CCCCNC(=O)c1cccc2c(=O)c(C)c(-c3ccccc3)oc12	-0.3	-2.8	-0.121	x	6.3	11.5
CC1=C(C(=O)N2CCOCC2)C(c2c(F)cccc2F)NC(=O)N1 (stereo unspecified)	1.8	-11.4	-0.0302	-0.0441	-2.9	-9.2
CS(=O)(=O)N1CCc2cc(C(=O)N3CCOCC3)ccc21	0.1	-3.6	-0.56	0.715	-15.1	81.8*
N#CC1=C(N)SC(N)=C(C#N)C1CCc1ccccc1	-7.5	-94.9	-3.05*	x	-9.3	0.1
C=CCOc1ccccc1CN1CCSCC1	0.1	-0.8	x	-1.1	80.0*	7.0
C#CCOCCOCCOCCNc1nc(N2CCN(C(=O)Cn3cc(CCCN=C(N)N)nn3)CC2)nc(N2CCN(C(=O)[C@H]([C@@H](C)CC)n3cc(CCCN=C(N)N)nn3)CC2)n1	-3.0	13.4	0.314	-0.792	86.1*	-15.9
COc1ccc2[nH]c3c(N4CC(C)OC(C)C4)ncnc3c2c1 (stereo unspecified)	5.7	-26.8	x	-1.07	-5.7	46.7
O=C(NC(=S)N1CCN(Cc2ccc3c(c2)OCO3)CC1)c1ccc(Cl)cc1	-9.2	-4.3	75.2*	x	2.1	61.7*
COc1ccc(C(=O)N2CCC(N3CCN(c4ccccc4)CC3)CC2)cc1	2.7	-3.9	-0.309	-0.448	89.1*	-5.7
O=C(c1cccs1)N1CCc2c([nH]c3ccccc23)C1c1ccc(Cl)cc1 (stereo unspecified)	-8.8	31.5*	0.833	x	-4.8	34.9
CSc1nc2ccc3nc(NC(=O)c4cccs4)sc3c2s1	-5.7	-19.6	0.602	x	72.5*[fluorescence artefact?]	-3.2
CC(C)C1OC(c2cccc(NC(=O)c3cccs3)c2)OCC1(C)C (stereo unspecified)	-5.3	-12.8	0.315	-0.62	-7.7	69.0*
O=C(O)c1cccc(-n2cccc2/C=C2/NC(=O)N(c3ccc(Cl)cc3)C2=O)c1	-6.5	-37.0	-2.11	1.39	93.9*	-3.1
CCNc1nc(SCCOc2ccc(Cl)cc2Cl)nc(N(C)C)n1	-7.2	-2.5	-0.0363	-0.0385	-13.6	63.8*
COc1cccc(OC)c1C(=O)N1CCN(Cc2ccc3c(c2)OCO3)CC1	1.5	-3.0	x	0.0511	96.5*[fluorescence artefact?]	-3.4
COC(=O)C1=C(O)/C(=C\c2ccc(CNC(=O)C(=O)Nc3ccc(C)cc3)o2)N=C1C	0.9	19.4	-1.19	x	40.3	75.8*
O=C(O)c1ccn(Cn2cnc3ccccc32)n1	-7.8	7.8	x	0.321	75.8*	-43.8
